Screening results: PubChem, several laboratories
p-CIP stab down: lowers stability of the mouse p/CIP coactivator protein; Q05BA5; F442A p/CIP-EGFP cells, EGFP fluorescence, 16 h; decrease of EGFP signal, % at 10 µM; 0.01% of 290,000 active; AID 1984;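 active = EGFP signal decrease of at least 30% at 10 µM or well 3 SD below plate mean, unless failing retest; inactive = the rest, including hits failing retest or dose response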
PHOSPHO1 block: PHOSPHO1 (human) inhibition. Q8TCT1. recombinant PHOSPHO1, absorbance phosphatase assay. inhibition, % at 13.3 µM. 1.1% of 290,000 active. AID 1565; in the data active = inhibition above about 60%
Target sequence (Q8TCT1 whole entry, looked up): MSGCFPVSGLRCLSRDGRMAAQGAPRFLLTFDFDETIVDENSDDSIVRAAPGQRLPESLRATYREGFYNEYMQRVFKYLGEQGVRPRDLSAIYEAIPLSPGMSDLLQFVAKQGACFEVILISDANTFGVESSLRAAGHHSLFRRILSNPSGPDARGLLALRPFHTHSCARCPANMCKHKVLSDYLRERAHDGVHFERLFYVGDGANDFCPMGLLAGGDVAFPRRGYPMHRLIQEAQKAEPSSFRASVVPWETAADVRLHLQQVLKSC
A3G deaminase: APOBEC3G (human) deaminase inhibition; Q9HC16; recombinant A3G, ssDNA deamination FAM/TAMRA fluorescence; inhibition, % at 20 µM; 0.28% of 330,000 active; AID 493012;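 active = inhibition of at least 40% at 20 µM, with no more than 30% in the related APOBEC3A deaminase screen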
A3A deaminase: inhibitors of human APOBEC3A DNA deaminase. recombinant A3A, FAM/TAMRA ssDNA deamination fluorescence. inhibition, % at 20 µM. 0.41% of 330,000 active;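 active = at least 40% inhibition at 20 µM here, with at most 30% in a related deaminase screen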
Target sequence (P31941 whole entry, looked up): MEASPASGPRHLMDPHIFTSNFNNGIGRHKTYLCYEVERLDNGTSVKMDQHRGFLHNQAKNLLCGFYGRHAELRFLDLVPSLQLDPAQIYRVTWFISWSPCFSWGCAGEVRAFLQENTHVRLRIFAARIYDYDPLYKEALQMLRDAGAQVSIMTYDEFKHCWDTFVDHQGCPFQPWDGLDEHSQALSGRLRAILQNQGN
Tb MetRS inh: Trypanosoma brucei MetRS inhibition; purified T. brucei MetRS, ATP depletion, Kinase-Glo luminescence; inhibition, % at 11.9 µM; 0.4% of 360,000 active; AID 624268;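 active = inhibition above a per-plate cutoff of the control wells' mean inhibition plus 3 SD, cut at about 5.5% in these data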
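Material: T. brucei methionyl-tRNA synthetase, purified; reagent: substrates ATP, L-methionine and bulk Escherichia coli tRNA; dosing: 11.9 µM single point; timing: 15 min plus 2 h at 25 °C; detection: luminescence of leftover ATP; evaluation: % inhibition; control set: DMSO-only wells as low control; replicates: singlicate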
Of the large screens only hits and unclear results are named; the others gave an inactive call. A selection: hits, their analogues and other compounds. The true share with any hit is near 1.8%.

Cc1nc2ccccc2c(=O)n1/N=C/c1c(O)ccc2ccccc12	none
COc1ccccc1-c1nnc(SCCN2CCOCC2)n1-c1ccc(C)cc1	PHOSPHO1 block 69.4
COc1cccc(/C=N/n2c(COc3ccccc3)n[nH]c2=S)c1	none
COc1cccc(-c2nnn(CC(=O)N(C3CCCCC3)C3CCS(=O)(=O)C3)n2)c1 (stereo not given)	none (no result: p-CIP stab down, PHOSPHO1 block, A3G deaminase, A3A deaminase)
O=C(O)c1ccc(/C=N/N2CCN(c3ccccc3)CC2)cc1	none
Cc1ccc(C(=O)NCC(=O)N2CCC(Cc3ccccc3)CC2)cc1	PHOSPHO1 block 62.6
O=C1CC(O)(C(F)F)Oc2ccc3ccccc3c21 (stereo not given)	PHOSPHO1 block 67.4
CCSc1cc(C2C(C(=O)OC)=C(C)NC3=C2C(=O)CCC3)c(C)o1 (stereo not given)	PHOSPHO1 block 101.7
O=C(NCCCN1CCOCC1)C(=O)NCC1OCCCN1S(=O)(=O)c1cc(F)ccc1F (stereo not given)	PHOSPHO1 block 75.4
CC(C)(C)n1ncc2c(=O)n(CC(=O)N3CCCCC3)cnc21	none
CN1CCN(c2ccc(S(=O)(=O)N3CCCCC3)cc2NC(=O)CSC(C)(C)C)CC1	none (no result: p-CIP stab down, PHOSPHO1 block, A3G deaminase, A3A deaminase)
Cc1cc(C(=O)CSc2nnc(-c3ccco3)o2)c(C)n1-c1ccc2c(c1)OCCO2	PHOSPHO1 block 91.5
CCOC(=O)N1CCN(C(=O)CSCc2ccc(Br)cc2)CC1	none
Cc1cc(C(=O)CSc2n[nH]c(N)n2)c(C)n1-c1ccccc1	PHOSPHO1 block 94.6
COc1ccc(-c2nc(SCC(=O)NC3CCCCC3)n[nH]2)cc1	none
COC(=O)C(C)Sc1ncnc2c1nnn2-c1ccc(F)cc1 (stereo not given)	none
COC(=O)CSc1nc(C)c(C)c(C)c1C(N)=O	PHOSPHO1 block 62.2
CCCCn1c(N)c(N(CC(C)C)C(=O)c2c(-c3ccccc3)noc2C)c(=O)[nH]c1=O	none (no result: p-CIP stab down, PHOSPHO1 block)
CCOC(=O)/C(C#N)=C/c1ccc(N2CCN(C)CC2)cc1	none
CCc1cc(C(=O)NNC(=S)NC(C)c2ccccc2)cs1 (stereo not given)	PHOSPHO1 block 64.9
O=c1cc[nH]c2cccc(Cc3ccccc3)c12	Tb MetRS inh 20.9
COCCNC(=O)c1ccc(-c2csc(C)n2)cc1	none
Cc1cc(=O)n(Cc2ccccc2)c(O)c1C#N	none
Cc1ccc2c(c1)c1nnc(SCC(=O)Nc3ccccc3C(F)(F)F)nc1n2CC(=O)O	none
Cc1cc(=O)[nH]c(N=N/C(=N/Nc2ccccc2C)c2ccccc2)n1	PHOSPHO1 block 92.4
CCn1c(C)cc2c(c1=O)C(c1ccncc1)C(C#N)=C(N)O2 (stereo not given)	none
CC(=O)Oc1ccc(Cn2c(C)c(C(=O)NCc3ccc4c(c3)OCCO4)sc2=O)cc1	none (no result: p-CIP stab down, PHOSPHO1 block, A3G deaminase, A3A deaminase)
CC(=O)NC(c1cccc(F)c1)c1nc(-c2cnn(C)c2)cs1 (stereo not given)	none (no result: p-CIP stab down, PHOSPHO1 block, A3G deaminase, A3A deaminase)
Cc1cc(C(=O)CSc2n[nH]c(N)n2)c(C)n1C1CC1	PHOSPHO1 block 95.9
CCN1CCN(C(=O)CCc2nnc3ccc(N4CCC5(CC4)OCCO5)nn23)CC1	none
C=CCn1c(C)cc(C(=O)CSc2nnc(Cc3ccccc3)o2)c1C	PHOSPHO1 block 87.5
CCCCCCn1nc(C(=O)OCC(=O)c2c(N)n(C)c(=O)n(C)c2=O)c2ccccc2c1=O	PHOSPHO1 block 60.9
CCOC(=O)N1CCN(C(=O)c2oc3ccc(S(=O)(=O)N(CC)CC)cc3c2C)CC1	none
CC(C)c1ccc(OCC(=O)NCCO)cc1	none
Cn1nnnc1SCc1csc(Nc2ccccc2)n1	PHOSPHO1 block 94.9
O=C(CSc1nc2ccccc2[nH]1)N1CCN(c2ccccc2)CC1	none
N#Cc1c2n(c(=S)n(-c3ccccc3)c1=O)CCCCC2	PHOSPHO1 block 63.8
Cn1cnnc1SCC(=O)N1CCC(Cc2ccccc2)CC1	PHOSPHO1 block 63.4
C=CCn1c(C)cc(C(=O)CSc2n[nH]c(N)n2)c1C	PHOSPHO1 block 62.0
COC(=O)C1C(=O)OC(C)(C)C1C(C)C(=O)c1ccc(C)cc1C (stereo not given)	PHOSPHO1 block 60.0
Cc1nnc(SCC(=O)c2cc(C)n(C3CC3)c2C)s1	PHOSPHO1 block 104.8
Cc1nnc(SCC(=O)c2cc(C)n(-c3ccc4c(c3)OCO4)c2C)s1	PHOSPHO1 block 92.2
Cc1cc(=O)[nH]c(N=N/C(=N/Nc2ccc(O)cc2)c2ccccc2)n1	PHOSPHO1 block 92.1
